Experimental data as given in ChEMBL document CHEMBL4513216, “Probing the Open Global Health Chemical Diversity Library for Multistage-Active Starting Points for Next-Generation Antimalarials” (ACS Infect Dis, 2020).

test: Toxicity liver stage against HepG2, at 10uM; assay type: cell-based; set-up: test concentration 10 uM, cell line HepG2-A16-CD81EGFP; details: human, HepG2-A16-CD81EGFP cells; read-out: INHIBITION
Outline: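 Uninfected HepG2-A16-CD81EGFP cells, 3 × 10^3 per well, 1536-well, plated on prespotted compound at 10 μM final, parasite-free screening media added to match infected plates; puromycin 10 μM positive, DMSO 0.5% negative; run in parallel with 48 h PbLuc assay at 37 °C, 5% CO2; viability by CellTiter-Glo luminescence, normalized to controls.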

Row | Compound | cytotoxicity at 10 µM
1 | CS(=O)(=O)CCC(=O)NC1CC(c2ccccc2Cl)C1 (stereo not given) | -4.19%
2 | CC(C)N(C)Cc1cnc2n1CCN(Cc1ccsc1)C2 | 1.96%
3 | O=C1CCCN1Cc1nnc(SCc2ccc3c(c2)CCC3)o1 | 2.03%
4 | Cc1nc(NCCSc2cnn[nH]2)c2cccnc2n1 | 2.98%
5 | CCC(=O)N1CCN(S(=O)(=O)c2cccc(F)c2)[C@H]2CS(=O)(=O)C[C@H]21 | -52%
6 | O=C(c1ccc(F)cc1)N1C[C@H]2CCC[C@@]2(COCc2ccncc2)C1 | 8.04%
7 | COCCNC(=O)[C@@]12CCO[C@@H]1CCN(Cc1cc(C)on1)C2 | -69.8%
8 | COc1cc(N2CCC3(C2)CN(c2cccnc2)C(=O)CN3C)ncn1 (stereo not given) | -107%
9 | Cn1c(Cn2cccn2)nnc1C1CCCN(c2ccncc2)C1 (stereo not given) | -14.2%
10 | CNC(=O)CS(=O)(=O)Cc1cc(Cl)c2c(c1)OCCCO2 | -5.61%
11 | O=C1NCC[C@]12CN(Cc1ccsc1)C[C@H]2c1ccccc1 | -142%
12 | Cc1noc([C@H]2C[C@@H]3CCN(C(=O)N(C)C)C[C@H]3O2)n1 | 2.8%
13 | COc1c(CNCc2cccc(Cn3cncn3)c2)c(C)nn1C | -11.2%
14 | c1cnc(N2CC[C@@H]3[C@@H]2CCN3Cc2cccs2)nc1 | 3.91%
15 | CCS(=O)(=O)N1CCC(OC)c2ccccc2N(CC(=O)NC)C(=O)C1 (stereo not given) | -1.42%
16 | CCn1cc(CN2CCC(C3CCN(C)CC3)CC2)cc1C#N | -0.0399%
17 | Cc1cc(C)c(C#N)c(N2CCC3(CCCN(CCO)C3=O)C2)n1 (stereo not given) | 0.854%
18 | CCc1nc(CCn2ccc3nc(OC)c(C#N)cc3c2=O)no1 | 3.57%
19 | CCCN(CCC)C(=O)CN(C)C1CCc2ccccc21 (stereo not given) | -6.63%
20 | CN1CCOC(CNCC(=O)NCCc2ccc3c(c2)OCCO3)C1 (stereo not given) | -10.2%
21 | COCC(=O)N1CC[C@@H]2O[C@@H](COCc3csc(C)n3)CC[C@@H]21 | 3.24%
22 | COc1ccc(CN2CCCn3cnc(COC(C)C)c3C2)cc1 | -74.9%
23 | Cc1cc(CC(C)NC2CCN(CC(C)C)CC2)[nH]n1 (stereo not given) | -8.32%
24 | Cc1c[nH]nc1C1CCCCN1C(=O)CC1(O)CCCCC1 (stereo not given) | -2.92%
25 | CCN(CC)C(=O)c1ccn(COc2cc(C)cc(C)c2)n1 | 13.9%
26 | Cn1cc(C(=O)CC2CCCN2C(=O)c2coc3ccccc23)cn1 (stereo not given) | -0.65%
27 | Cn1cc(CNCCc2nccs2)c(-c2cccnc2)n1 | 1.83%
28 | CN1CCN(Cc2cnc(S(=O)(=O)CC3CC3)n2CC2CCCO2)CC1 (stereo not given) | -2.87%

Row | Compound | cytotoxicity at 10 µM
29 | CSCC(C)CNC(=O)N1CCSC(C)(C)C1 (stereo not given) | 0.873%
30 | CN(C)C(=O)CNC(=O)c1cc2c(s1)CCN2S(C)(=O)=O | 0.793%
31 | COCC1CN(Cc2ccsc2)Cc2nn(C)cc21 (stereo not given) | 5.15%
32 | Fc1cc(CNc2nncs2)ccc1Cl | -1.74%
33 | COc1cc2nc(C)sc2cc1NC(=O)CN(C)C(C)C | -3.93%
34 | O=C1CC2(CCN(Cc3ccco3)C2)CN1c1ccc2c(c1)OCO2 (stereo not given) | -75.9%
35 | Cc1cn2c(n1)CCC(NC(=O)c1oc(Br)cc1C)C2 (stereo not given) | -20.8%
36 | CCC(NC(=O)c1cc(OC)c2c(c1)OCCO2)c1cccs1 (stereo not given) | -6.66%
37 | NCC1CCC(c2c(C(N)=O)sc3ccccc23)CC1 (stereo not given) | 1.52%
38 | CC(C)(CN1C[C@H](Nc2ncccn2)[C@@H](C2CC2)C1)N1CCOCC1 | 5.41%
39 | Cc1n[nH]c(C)c1NC(=O)CN(CC(O)c1ccc(F)cc1)C1CC1 (stereo not given) | -7.3%
40 | COCCn1cc(C(=O)N2CCCC2c2cnn(C)c2)ccc1=O (stereo not given) | 5.92%
41 | CCCN1CCCC1c1ccc(C(=O)N2CCOCC2)s1 (stereo not given) | -146%
42 | CN(C)CCNc1c(-c2ccccc2)c(=O)c1=O | -9.11%
43 | NC(=O)CS(=O)(=O)Cc1csc(-c2ccc(F)cc2)n1 | -4.95%
44 | CC(CNC(=O)CCCn1cncn1)N1CCc2ccccc2C1 (stereo not given) | -130%
45 | CCN1CCC2(CN(C(C)=O)CC23CCN(C(=O)N(C)C)CC3)C1=O (stereo not given) | 4.88%
46 | CN(C)C(=O)N1C[C@@H]2COC[C@]2(c2nnc(C3CC3)o2)C1 | -4.05%
47 | O=C(Nc1ccncc1)N(CCO)Cc1ccsc1 | -3.98%
48 | COCCN1C(=O)[C@@H]2CC[C@H]1CN(S(=O)(=O)c1ccc(OC)cc1)C2 | 6.35%
49 | Cc1cnc2c(S(=O)(=O)NCC3CCS(=O)(=O)C3)cccc2c1 (stereo not given) | -7.52%
50 | O=C1CCN(C(=O)NCCCc2ccc(Cl)cc2Cl)CCN1 | -2.37%
51 | CC(=O)NCC1CCC2(CCN(c3ncnc4oc(C)nc34)CC2)O1 (stereo not given) | 1.32%
52 | Cn1cc(C2CC(=O)NC23CCN(C(=O)NC2CC2)CC3)cn1 (stereo not given) | 4.97%
53 | Cc1nc(CN2CCCC(NCCOc3ccccc3C#N)C2)no1 (stereo not given) | -1.13%
54 | Cn1ncc2c1CCCC2NCc1ccc(Br)s1 (stereo not given) | -4.41%
55 | CCN1CC(CN(C)c2cc(C)nc(N)n2)Oc2ccccc21 (stereo not given) | 38.8%
